SIAE inh – inhibitors of human sialic acid acetylesterase SIAE | Q9HAT2 | SIAE FP-Rh probe binding, fluorescence polarization | inhibition, % at 9.66 µM | actives 0.69% (n = 370,000) | AID 1053197;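 active = inhibition above a cutoff: mean of compounds within the control limits plus 3 SD of those, cut at about 17% in these data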;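 also: 0% = plate median of compound wells and 100% = probe without SIAE protein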
rCAG binder-1 – molecules binding r(CAG) RNA repeats; r(CAG) RNA repeat, TO-PRO-1 dye displacement fluorescence; AID 651821; actives 1.3% (n = 370,000); inhibition, % at 3 µM;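 active = inhibition above the plate cutoff, the mean of all test compounds on that plate plus 3 SD, cut at about 35% in these data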;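 also: 0% = DMSO alone and 100% = 100 µM mitoxantrone as full dye displacement; higher means more dye released from RNA so lower well fluorescence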
PRMT1 inh – inhibitors of human PRMT1; Q99873; recombinant PRMT1, activity-based probe fluorescence polarization; inhibition, % at 2.79 µM; actives 1.3% (n = 370,000);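 active = inhibition above about 21% made by adding two undisclosed values, limit read from the data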
mABHD4 FP – inhibits mouse alpha/beta hydrolase domain 4; Q8VD66; AID 720543; purified mABHD4, FP-Rh probe fluorescence polarization; inhibition, % at 8.92 µM; actives 0.54% (n = 370,000);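 active = inhibition exceeding the mean over every tested compound plus 3 SD, cut at about 30% in these data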;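 also: 0% = plate median of compound wells and 100% = S159A mutant with DMSO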
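Assay system: mouse ABHD4 enzyme, wild type / Also added: fluorescent activity-based probe FP-Rh / Doses: single nominal dose of 8.92 µM, 0.89% DMSO final / Timing: 45 min compound pre-incubation plus 60 min probe step, 25 °C / Signal: FP readout, ex 525 nm / em 598 nm / Control set: S159A mutant/DMSO as 100%, compound-well median as 0%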
HTRA1 inhibitor – inhibitors of human serine peptidase HTRA1. AID 504803. recombinant HTRA1, FP-rhodamine activity-based probe, fluorescence polarization. actives 0.5% (n = 340,000). inhibition, % at 5.96 µM; in the data active = inhibition above about 36%;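 also: 0% = enzyme with DMSO and 100% = wells lacking enzyme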
Target sequence (Q92743 whole entry, looked up): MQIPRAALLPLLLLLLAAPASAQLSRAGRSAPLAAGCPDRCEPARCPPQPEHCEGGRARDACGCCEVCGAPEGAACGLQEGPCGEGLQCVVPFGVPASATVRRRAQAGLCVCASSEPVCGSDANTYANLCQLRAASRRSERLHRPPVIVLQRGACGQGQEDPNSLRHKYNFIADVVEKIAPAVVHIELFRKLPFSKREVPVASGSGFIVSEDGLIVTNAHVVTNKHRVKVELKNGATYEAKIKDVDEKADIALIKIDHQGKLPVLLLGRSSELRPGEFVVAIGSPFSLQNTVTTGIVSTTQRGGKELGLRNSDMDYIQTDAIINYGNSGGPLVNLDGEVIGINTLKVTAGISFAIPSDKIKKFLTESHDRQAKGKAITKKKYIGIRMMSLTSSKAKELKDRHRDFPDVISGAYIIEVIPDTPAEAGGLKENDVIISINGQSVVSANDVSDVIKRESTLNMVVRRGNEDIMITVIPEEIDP
rCAG bind conf – r(CAG) RNA repeat binding, confirmation. shares compounds with rCAG binder-1. actives 70% (n = 4,300). AID 652065. TO-PRO-1 dye displacement fluorescence. inhibition, % at 3 µM;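 active = inhibition above a per-plate cutoff, the mean inhibition of sample wells plus 3 SD, cut at about 35% in these data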;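 also: loss of TO-PRO-1 fluorescence as compound displaces dye from 1x1 AA loop RNA; 0% = DMSO only wells and 100% = 100 µM mitoxantrone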
dCAG dye counter – disrupts DNA CAG TO-PRO-1 complex, flagging rCAG hits | shares compounds with rCAG binder-1 | d(CAG) DNA oligo TO-PRO-1 dye displacement, fluorescence | inhibition, % at 3 µM | actives 94% (n = 4,300);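 active = inhibition above its plate's cutoff, the mean test-well inhibition plus 3 SD, cut at about 4.8% in these data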;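 also: 0% = DNA dye mix with DMSO and 100% = 100 µM mitoxantrone; hits displace the dye from DNA and so lower well fluorescence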
dCAG dye DR – counter-screen for rCAG binders: inhibitors of DNA CAG TO-PRO-1 complex. DNA CAG/GTC duplex TO-PRO-1 dye displacement fluorescence. AID 686960. actives 20% (n = 250). shares compounds with rCAG binder-1. IC50, µM; in the data active = IC50 below about 10 µM
dCAG TOPRO ctr – DNA CAG dye complex inhibition, late stage dose response; shares compounds with rCAG binder-1; AID 720649; actives 80% (n = 30); IC50, µM; d(CAG) DNA duplex TO-PRO-1 dye displacement, fluorescence
rCAG binder-2 – binds r(CAG) RNA repeats in late stage dose response; shares compounds with rCAG binder-1; r(CAG) RNA TO-PRO-1 dye displacement, fluorescence; IC50, µM; actives 100% (n = 30); AID 720651
* hit, by the source's call; i = inactive; . = not tested or not shown. In the library only some 3.3% were active in any assay of this set; here they are far more common. Unless noted, no rule for the calls is given here.

SMILES | SIAE inh | rCAG binder-1 | PRMT1 inh | mABHD4 FP | HTRA1 inhibitor | rCAG bind conf | dCAG dye counter | others
O=C(Nc1ccccc1C(=O)O)c1cccc(NS(=O)(=O)c2ccc(Br)cc2)c1 | -41 | 81* | 2 | -45 | -38 | 68* | 26*
CCOC(=O)c1cnc(COc2ccc(OC)cc2)[nH]c1=O | 4 | -1 | -6 | -12 | 1 | . | .
Cc1nn(-c2ccccc2)c2c1C(c1ccco1)C(C#N)=C(N)O2 (stereo unspecified) | 6 | 5 | 3 | 13 | 3 | . | .
CC(C)c1onc(C(=O)N2CCN(Cc3ccccc3)CC2)c1[N+](=O)[O-] | 1 | -4 | -1 | -1 | -1 | . | .
Cc1ccc2nc(N3C(=O)C(O)=C(C(=O)c4ccco4)C3c3ccc(C)o3)sc2c1 (stereo unspecified) | -10 | 49* | 14 | -9 | -9 | 72* | 33* | dCAG dye DR=3.8*;dCAG TOPRO ctr=2*;rCAG binder-2=0.92*
Cc1ccc(F)c(S(=O)(=O)NC(=O)C2(C)CCN2C(=O)CC(c2ccccc2)c2ccccc2)c1 (stereo unspecified) | -7 | 49* | -2 | -3 | . | 43* | 12*
COc1ccc(N2C(=O)CC(NCc3ccncc3)C2=O)cc1 (stereo unspecified) | 4 | 16 | 8 | -6 | -2 | . | .
COc1ccc(Cl)cc1NC(=S)NNC(=O)C1(C)CC1(Cl)Cl (stereo unspecified) | 5 | 43* | -2 | 0 | -7 | 25 | 5.5*
Clc1cccc(Cc2c(-c3ccccc3)nc3ccc(Cl)cn23)c1 | -2 | 36* | 4 | 2 | . | 19 | 5.5*
O=C(COC(=O)CCN1C(=O)/C(=C\C=C\c2ccccc2)SC1=S)Nc1cc(F)ccc1F | -18 | 38* | 16 | 0 | -25 | 28 | 14*
Oc1[nH]c2ccc(Br)cc2c1N=NC(=S)Nc1ccc(F)cc1 | 0 | 32 | 3 | 10 | 5 | . | .
CCOC(=O)c1cc(-c2csc(N/N=C/c3ccccc3Cl)n2)on1 | 10 | 9 | -1 | 7 | 2 | . | .
O=C(CSC1=NS(=O)(=O)c2cc(Cl)ccc2N1)Nc1ccccc1C(F)(F)F | 1 | 52* | 0 | -2 | 3 | 52* | 11* | dCAG dye DR=>30
N#Cc1ccc(OCCCN2CCC(C(O)(C3=CCCC3)c3ccccc3)CC2)cc1 (stereo unspecified) | 3 | 0 | -8 | 7 | . | . | .
O=CNC1(c2ccccc2)CCCCC1 | 4 | 3 | 1 | 10 | 9 | . | .
COc1ccc(-c2cc3ccc(OCc4nn[nH]n4)cc3oc2=O)cc1OC | -22 | 35* | 0 | -16 | -3 | 19 | 4.7*
COC(=O)C1CN(C2CCCC2)CCS(=O)(=O)N1Cc1ccc(C)cc1 (stereo unspecified) | 5 | 2 | 1 | 0 | . | . | .
CCOc1ccc(Br)cc1S(=O)(=O)Nc1ccc(C(=O)Nc2ccccc2OC)cc1 | -21 | 15 | 3 | -34 | -54 | . | .
CCCn1c(N)c(N2CCCCC2)c(=O)n(CC(=O)Nc2ccccc2C)c1=O | 1 | -5 | -2 | 2 | 2 | . | .
COc1cccc(N(C)C(=O)[C@@H](C2CC2)[C@@H](O)c2ccc(C(C)=O)cc2)c1 | 1 | 7 | -1 | -2 | . | . | .
Cc1c(NC(=O)CSc2nc3ccccc3c(=O)n2C(C)C)c(=O)n(-c2ccccc2)n1C | 1 | -3 | -3 | -1 | 10 | . | .
CC[C@@H](C)[C@H](NC(=O)OC(C)(C)C)c1nnc(S(=O)(=O)Cc2cc(C)ccc2C)o1 | 1 | 1 | 20 | 29 | 2 | . | .
Cc1nn(CCc2nn[nH]n2)c2nc(C(F)(F)F)cc(C(F)(F)F)c12 | 1 | 6 | 4 | -5 | 1 | . | .
Cc1ccc([C@@H]2CC=C(C(=O)O)[C@H](c3ccccc3F)N2S(=O)(=O)c2ccccc2C)cc1 | 1 | 51* | -1 | 18 | -8 | 59* | 24*
CC(=O)NCCn1c(C)cc2ccccc21 | 12 | 3 | 5 | 0 | 4 | . | .
SMILES | SIAE inh | rCAG binder-1 | PRMT1 inh | mABHD4 FP | HTRA1 inhibitor | rCAG bind conf | dCAG dye counter | others
CC(Oc1ccc(Cl)cc1)C(=O)Nc1ccc(S(=O)(=O)Nc2nccs2)cc1 (stereo unspecified) | -3 | 44* | -2 | 8 | -11 | 36* | 11*
Cc1noc(C)c1CSCC(=O)Nc1nc2c(F)cc(F)cc2s1 | 2 | 36* | 17 | 7 | -14 | 29 | 18*
Cc1ccc(S(=O)(=O)NCC(=O)OCN2C(=O)c3ccccc3C2=O)cc1 | 5 | -2 | -2 | 0 | . | . | .
COc1ccc(-n2c(SCC(=O)NCC3CCCO3)nnc2-c2ccncc2)cc1 (stereo unspecified) | -1 | 0 | -2 | 4 | . | . | .
COC(=O)CSc1nc(SCc2ccc(C)cc2)nc2c1CCCC2 | -1 | 2 | -1 | -6 | -21 | . | .
Cc1cc(NS(=O)(=O)c2ccc(NC(=S)NC(=O)/C=C/c3ccccc3)cc2)no1 | -16 | 71* | -1 | -16 | -16 | 47* | 17*
COc1ccc2[nH]c(=O)cc(C(=O)O)c2c1 | 7 | 8 | -1 | 7 | 3 | . | .
COc1ccc(S(=O)(=O)Nc2ccc(S(=O)(=O)Nc3nccs3)cc2)cc1 | 6 | 4 | 2 | 3 | 4 | . | .
COC(=O)c1c(NS(=O)(=O)c2ccc3ccccc3c2)sc2c1CCCC2 | 2 | 44* | 2 | 7 | -5 | 70* | 32* | dCAG dye DR=i;dCAG TOPRO ctr=2.9*;rCAG binder-2=1*
O=C(O)c1cccc(NS(=O)(=O)c2ccc(Oc3ccc(S(=O)(=O)Nc4cccc(C(=O)O)c4)cc3)cc2)c1 | -4 | 47* | 6 | 5 | -5 | 23 | 3
O=C(c1ccc(Br)cc1)N1CCN(Cc2ccccc2)CC1 | -5 | -6 | 4 | 1 | 2 | . | .
Cc1noc(NS(=O)(=O)c2ccc(NC(=O)c3cccc(S(=O)(=O)Nc4ccccc4F)c3)cc2)c1C | 12 | 35* | 1 | 3 | 2 | 27 | 7.8*
CC(C)(C)c1ccc(S(=O)(=O)NC(=O)C2(C)CCN2C(=O)Cc2cc(F)ccc2F)cc1 (stereo unspecified) | -2 | 38* | 3 | 7 | . | 30 | 5.6*
COc1cc(C2C3=C(Nc4nc(N)[nH]c(=O)c42)c2ccccc2C3=O)ccc1O (stereo unspecified) | 4 | 61* | 8 | 10 | 8 | 28 | 20*

High-throughput results from PubChem BioAssay.
